The results in this text go back to ChEMBL document CHEMBL5653631, “A Potent and Selective ULK1 Inhibitor Suppresses Autophagy and Sensitizes Cancer Cells to Nutrient Stress” (iScience, 2018).

Active and inactive are the calls of the source. The calls are words filed in the database; no cut-off is given here.

Experiment [1] deals with Protein kinase C delta type (Homo sapiens) (UniProt Q05655). Nature of the experiment: Inhibition of human recombinant PKCd at 40 nM related to control ULK1.
The target in experiment [2] is Insulin receptor (Homo sapiens) (UniProt P06213). Nature of the experiment: Inhibition of human recombinant INSR at 40 nM related to control ULK1.
Experiment [3] concerns the target Serine/threonine-protein kinase tousled-like 2 (Homo sapiens) (UniProt Q86UE8). Nature of the experiment: Inhibition of human recombinant TLK2 at 40 nM in presence of ATP by radiometric assay relative to control.
Experiment [4] has as its target Myosin light chain kinase, smooth muscle (Homo sapiens) (UniProt Q15746). The experiment in a line: Inhibition of human recombinant smMLCK at 40 nM in presence of ATP by radiometric assay relative to control.
For experiment [5], the target named is T1, Serine/threonine-protein kinase BRSK1 (Homo sapiens) (UniProt Q8TDC3).
T1 sequence (whole entry): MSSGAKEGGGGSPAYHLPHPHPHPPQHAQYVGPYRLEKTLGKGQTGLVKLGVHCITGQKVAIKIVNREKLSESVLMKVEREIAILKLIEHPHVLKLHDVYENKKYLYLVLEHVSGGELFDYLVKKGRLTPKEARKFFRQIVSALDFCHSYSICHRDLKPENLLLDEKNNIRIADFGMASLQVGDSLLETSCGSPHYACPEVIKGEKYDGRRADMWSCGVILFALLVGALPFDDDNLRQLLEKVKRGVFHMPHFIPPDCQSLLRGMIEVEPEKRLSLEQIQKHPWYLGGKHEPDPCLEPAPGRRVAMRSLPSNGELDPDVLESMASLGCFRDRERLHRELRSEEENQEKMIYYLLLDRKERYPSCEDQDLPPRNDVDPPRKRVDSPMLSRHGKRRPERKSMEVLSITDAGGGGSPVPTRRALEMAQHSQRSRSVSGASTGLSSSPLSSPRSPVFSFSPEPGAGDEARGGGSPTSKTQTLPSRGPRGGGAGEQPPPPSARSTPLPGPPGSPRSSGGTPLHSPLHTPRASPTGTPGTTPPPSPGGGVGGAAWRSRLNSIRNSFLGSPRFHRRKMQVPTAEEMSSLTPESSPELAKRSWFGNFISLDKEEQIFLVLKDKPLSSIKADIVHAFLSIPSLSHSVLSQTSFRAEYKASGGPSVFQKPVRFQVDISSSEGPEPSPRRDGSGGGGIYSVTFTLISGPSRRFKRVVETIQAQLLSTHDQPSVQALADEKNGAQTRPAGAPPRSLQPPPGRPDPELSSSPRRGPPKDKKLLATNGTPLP
Nature of the experiment: Inhibition of human recombinant BRSK1 at 40 nM related to control ULK1.

Experiment [6] addresses PAS domain-containing serine/threonine-protein kinase (Homo sapiens) (UniProt Q96RG2). The experiment in a line: Inhibition of human recombinant PASK at 40 nM related to control ULK1.
The target in experiment [7] is T2, Serine/threonine-protein kinase Chk1 (Homo sapiens) (UniProt O14757).
T2 sequence (whole entry): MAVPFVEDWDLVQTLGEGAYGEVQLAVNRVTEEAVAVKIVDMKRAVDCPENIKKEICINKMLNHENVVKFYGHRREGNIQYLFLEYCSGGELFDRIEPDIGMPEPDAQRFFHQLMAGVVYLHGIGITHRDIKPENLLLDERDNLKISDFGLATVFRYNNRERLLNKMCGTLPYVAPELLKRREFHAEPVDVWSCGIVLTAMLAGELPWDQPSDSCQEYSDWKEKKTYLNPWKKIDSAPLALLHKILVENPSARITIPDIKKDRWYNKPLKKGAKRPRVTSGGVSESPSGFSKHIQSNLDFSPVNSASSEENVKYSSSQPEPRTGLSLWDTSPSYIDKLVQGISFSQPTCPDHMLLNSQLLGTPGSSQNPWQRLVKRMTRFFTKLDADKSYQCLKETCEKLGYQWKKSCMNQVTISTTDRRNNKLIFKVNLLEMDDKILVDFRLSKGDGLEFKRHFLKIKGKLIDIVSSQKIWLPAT
Nature of the experiment: Inhibition of human recombinant CHK1 at 40 nM related to control ULK1.

Experiment [8] concerns U2OS. Nature of the experiment: Inhibition of autophagy in human U2OS cells assessed as reduction in phagophore formation at 5 uM incubated for 2.5 hrs by Fluorescent microscopy based analysis. It counts as functional, cell-based. The method, boiled down:
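U2OS cells treated 2.5 hr with vehicle or 100 nM AZD8055, with or without 5 μM inhibitor; fixed and immunostained for endogenous ATG12; ATG12-positive puncta (phagophores) assessed by fluorescence microscopy.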

The target in experiment [9] is 3-phosphoinositide-dependent protein kinase 1 (Homo sapiens) (UniProt O15530). The experiment in a line: Inhibition of human recombinant PDK1 at 40 nM in presence of ATP by radiometric assay relative to control.
Experiment [10] concerns the target RAC-beta serine/threonine-protein kinase (Homo sapiens) (UniProt P31751). Nature of the experiment: Inhibition of human recombinant AKT2 at 500 nM in presence of ATP by radiometric assay relative to control. The method, boiled down: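 Panel of 327 recombinant human kinases in radiometric activity assays, each screened in duplicate at a single inhibitor concentration; percent activity remaining relative to vehicle control, percent inhibition taken as 100 minus activity remaining.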

In experiment [11] the target is Cyclin-dependent kinase 12 (Homo sapiens) (UniProt Q9NYV4). Nature of the experiment: Inhibition of human recombinant CRK7 at 500 nM related to control ULK1.
For experiment [12], the target named is MAP/microtubule affinity-regulating kinase 3 (Homo sapiens) (UniProt P27448). Nature of the experiment: Inhibition of human recombinant MARK3 at 500 nM in presence of ATP by radiometric assay relative to control.
Experiment [13] concerns the target Tau-tubulin kinase 2 (Homo sapiens) (UniProt Q6IQ55). Nature of the experiment: Inhibition of human recombinant TTBK2 at 500 nM in presence of ATP by radiometric assay relative to control.
The species entered for experiment [14] is Homo sapiens. Nature of the experiment: Inhibition of human recombinant KHS1 at 500 nM in presence of ATP by radiometric assay relative to control.
Experiment [15] has as its target Macrophage colony-stimulating factor 1 receptor (Homo sapiens) (UniProt P07333). The experiment in a line: Inhibition of human recombinant FMS at 15 nM in presence of ATP by radiometric assay relative to control.
The target in experiment [16] is Calcium/calmodulin-dependent protein kinase type II subunit delta (Homo sapiens) (UniProt Q13557). The experiment in a line: Inhibition of human recombinant CaMK2d at 15 nM related to control ULK1.
In experiment [17] the target is Serine/threonine-protein kinase 38-like (Homo sapiens) (UniProt Q9Y2H1). The experiment in a line: Inhibition of human recombinant NDR2 at 15 nM related to control ULK1.
Experiment [18] addresses Serine/threonine-protein kinase VRK2 (Homo sapiens) (UniProt Q86Y07). Nature of the experiment: Inhibition of human recombinant VRK2 at 15 nM related to control ULK1.

Sequence of Serine/threonine-protein kinase 38-like (Homo sapiens) (Q9Y2H1 2-464 limits assumed): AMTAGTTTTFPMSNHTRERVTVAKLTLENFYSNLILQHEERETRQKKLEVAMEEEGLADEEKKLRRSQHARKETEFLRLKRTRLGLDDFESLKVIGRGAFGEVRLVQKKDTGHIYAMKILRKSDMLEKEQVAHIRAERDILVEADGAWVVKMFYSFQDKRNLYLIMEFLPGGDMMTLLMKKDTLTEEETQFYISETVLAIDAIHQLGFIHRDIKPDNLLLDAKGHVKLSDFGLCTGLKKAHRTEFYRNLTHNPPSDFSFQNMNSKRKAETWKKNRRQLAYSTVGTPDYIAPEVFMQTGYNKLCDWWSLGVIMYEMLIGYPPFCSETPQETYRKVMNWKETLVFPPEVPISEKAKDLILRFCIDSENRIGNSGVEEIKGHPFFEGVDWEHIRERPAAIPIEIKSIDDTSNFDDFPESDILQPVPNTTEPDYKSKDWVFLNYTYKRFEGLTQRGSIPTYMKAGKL
Sequence of PAS domain-containing serine/threonine-protein kinase (Homo sapiens) (Q96RG2 whole entry, the tested form may be a part): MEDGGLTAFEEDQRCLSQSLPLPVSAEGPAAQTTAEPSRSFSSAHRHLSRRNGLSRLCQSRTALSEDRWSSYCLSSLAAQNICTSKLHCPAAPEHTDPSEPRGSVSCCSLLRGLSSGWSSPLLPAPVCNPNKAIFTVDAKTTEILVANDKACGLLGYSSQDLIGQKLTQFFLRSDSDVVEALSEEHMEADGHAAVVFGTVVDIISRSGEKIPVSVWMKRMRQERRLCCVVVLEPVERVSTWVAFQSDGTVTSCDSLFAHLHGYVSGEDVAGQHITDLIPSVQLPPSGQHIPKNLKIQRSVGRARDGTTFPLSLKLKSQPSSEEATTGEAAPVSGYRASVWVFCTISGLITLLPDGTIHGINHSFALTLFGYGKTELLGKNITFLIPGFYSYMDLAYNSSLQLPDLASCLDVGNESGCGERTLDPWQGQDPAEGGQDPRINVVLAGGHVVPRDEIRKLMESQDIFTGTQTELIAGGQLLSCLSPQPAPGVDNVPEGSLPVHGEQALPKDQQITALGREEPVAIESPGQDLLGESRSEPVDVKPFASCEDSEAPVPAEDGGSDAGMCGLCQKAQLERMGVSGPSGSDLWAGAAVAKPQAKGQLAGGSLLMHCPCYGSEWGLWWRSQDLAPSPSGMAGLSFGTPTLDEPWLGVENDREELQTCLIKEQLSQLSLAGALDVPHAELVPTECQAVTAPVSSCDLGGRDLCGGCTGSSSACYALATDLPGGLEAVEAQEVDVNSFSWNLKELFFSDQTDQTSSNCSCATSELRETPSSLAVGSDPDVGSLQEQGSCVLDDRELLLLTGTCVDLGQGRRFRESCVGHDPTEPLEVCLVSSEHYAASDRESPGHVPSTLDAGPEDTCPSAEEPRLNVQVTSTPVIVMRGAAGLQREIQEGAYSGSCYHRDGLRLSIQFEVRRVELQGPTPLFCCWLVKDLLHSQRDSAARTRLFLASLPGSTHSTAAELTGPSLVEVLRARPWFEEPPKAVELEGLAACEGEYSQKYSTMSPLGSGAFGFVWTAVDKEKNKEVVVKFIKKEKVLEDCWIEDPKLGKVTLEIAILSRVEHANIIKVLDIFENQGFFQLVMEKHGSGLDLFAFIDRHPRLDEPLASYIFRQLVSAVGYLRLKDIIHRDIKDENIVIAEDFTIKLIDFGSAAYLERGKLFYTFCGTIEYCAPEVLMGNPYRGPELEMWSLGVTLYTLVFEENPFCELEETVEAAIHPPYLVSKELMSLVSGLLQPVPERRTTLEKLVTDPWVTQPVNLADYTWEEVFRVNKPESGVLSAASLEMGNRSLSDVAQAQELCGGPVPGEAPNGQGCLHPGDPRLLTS
Sequence of Serine/threonine-protein kinase tousled-like 2 (Homo sapiens) (Q86UE8 whole entry, looked up): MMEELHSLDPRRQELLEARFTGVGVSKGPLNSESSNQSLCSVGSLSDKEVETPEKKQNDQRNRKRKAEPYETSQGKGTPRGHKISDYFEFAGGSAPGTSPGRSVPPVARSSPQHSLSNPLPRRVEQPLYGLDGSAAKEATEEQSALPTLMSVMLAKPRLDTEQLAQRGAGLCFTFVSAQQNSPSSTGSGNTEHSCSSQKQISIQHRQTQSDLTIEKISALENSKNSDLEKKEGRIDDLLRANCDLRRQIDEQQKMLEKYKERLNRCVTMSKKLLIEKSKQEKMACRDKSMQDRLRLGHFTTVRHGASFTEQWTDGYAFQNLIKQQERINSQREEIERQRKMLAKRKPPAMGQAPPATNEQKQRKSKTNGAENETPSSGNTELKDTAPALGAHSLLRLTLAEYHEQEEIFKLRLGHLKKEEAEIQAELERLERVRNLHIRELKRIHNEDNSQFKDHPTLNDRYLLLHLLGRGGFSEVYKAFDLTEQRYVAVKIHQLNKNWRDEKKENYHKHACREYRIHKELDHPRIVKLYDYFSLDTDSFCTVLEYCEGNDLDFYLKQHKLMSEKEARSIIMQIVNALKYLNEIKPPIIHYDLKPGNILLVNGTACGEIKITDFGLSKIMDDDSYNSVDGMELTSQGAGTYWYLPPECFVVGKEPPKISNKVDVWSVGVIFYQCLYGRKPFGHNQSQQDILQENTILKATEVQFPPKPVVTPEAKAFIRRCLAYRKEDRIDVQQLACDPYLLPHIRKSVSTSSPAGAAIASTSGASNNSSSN
Sequence of Calcium/calmodulin-dependent protein kinase type II subunit delta (Homo sapiens) (Q13557 whole entry): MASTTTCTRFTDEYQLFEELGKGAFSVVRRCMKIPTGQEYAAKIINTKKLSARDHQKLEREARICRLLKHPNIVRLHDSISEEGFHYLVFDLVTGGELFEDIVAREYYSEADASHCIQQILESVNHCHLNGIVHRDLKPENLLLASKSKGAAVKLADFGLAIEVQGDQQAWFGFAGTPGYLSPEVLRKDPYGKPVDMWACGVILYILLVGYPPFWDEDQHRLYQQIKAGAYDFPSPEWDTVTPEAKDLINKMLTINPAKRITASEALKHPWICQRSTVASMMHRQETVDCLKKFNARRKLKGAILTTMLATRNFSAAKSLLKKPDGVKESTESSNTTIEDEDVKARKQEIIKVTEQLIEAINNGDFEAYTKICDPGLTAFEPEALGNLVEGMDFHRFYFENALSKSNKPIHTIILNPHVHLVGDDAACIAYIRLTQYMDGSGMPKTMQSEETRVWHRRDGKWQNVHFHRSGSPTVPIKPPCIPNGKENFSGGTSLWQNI
Sequence of Serine/threonine-protein kinase VRK2 (Homo sapiens) (Q86Y07 whole entry): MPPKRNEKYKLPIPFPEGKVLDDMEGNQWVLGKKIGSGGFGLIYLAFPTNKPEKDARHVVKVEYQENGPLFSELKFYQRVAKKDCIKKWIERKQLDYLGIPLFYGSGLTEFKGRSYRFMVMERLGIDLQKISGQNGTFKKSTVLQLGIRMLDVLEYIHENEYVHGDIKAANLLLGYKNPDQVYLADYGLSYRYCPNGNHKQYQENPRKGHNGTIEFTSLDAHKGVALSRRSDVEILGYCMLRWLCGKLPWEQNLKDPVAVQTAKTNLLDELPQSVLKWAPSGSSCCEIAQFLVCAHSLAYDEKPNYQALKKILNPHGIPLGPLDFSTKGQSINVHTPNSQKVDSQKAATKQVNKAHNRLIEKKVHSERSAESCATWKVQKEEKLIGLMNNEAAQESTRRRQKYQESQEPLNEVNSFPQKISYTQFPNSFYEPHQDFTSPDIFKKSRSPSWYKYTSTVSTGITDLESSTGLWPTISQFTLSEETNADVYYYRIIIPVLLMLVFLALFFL
Sequence of Macrophage colony-stimulating factor 1 receptor (Homo sapiens) (P07333 whole entry): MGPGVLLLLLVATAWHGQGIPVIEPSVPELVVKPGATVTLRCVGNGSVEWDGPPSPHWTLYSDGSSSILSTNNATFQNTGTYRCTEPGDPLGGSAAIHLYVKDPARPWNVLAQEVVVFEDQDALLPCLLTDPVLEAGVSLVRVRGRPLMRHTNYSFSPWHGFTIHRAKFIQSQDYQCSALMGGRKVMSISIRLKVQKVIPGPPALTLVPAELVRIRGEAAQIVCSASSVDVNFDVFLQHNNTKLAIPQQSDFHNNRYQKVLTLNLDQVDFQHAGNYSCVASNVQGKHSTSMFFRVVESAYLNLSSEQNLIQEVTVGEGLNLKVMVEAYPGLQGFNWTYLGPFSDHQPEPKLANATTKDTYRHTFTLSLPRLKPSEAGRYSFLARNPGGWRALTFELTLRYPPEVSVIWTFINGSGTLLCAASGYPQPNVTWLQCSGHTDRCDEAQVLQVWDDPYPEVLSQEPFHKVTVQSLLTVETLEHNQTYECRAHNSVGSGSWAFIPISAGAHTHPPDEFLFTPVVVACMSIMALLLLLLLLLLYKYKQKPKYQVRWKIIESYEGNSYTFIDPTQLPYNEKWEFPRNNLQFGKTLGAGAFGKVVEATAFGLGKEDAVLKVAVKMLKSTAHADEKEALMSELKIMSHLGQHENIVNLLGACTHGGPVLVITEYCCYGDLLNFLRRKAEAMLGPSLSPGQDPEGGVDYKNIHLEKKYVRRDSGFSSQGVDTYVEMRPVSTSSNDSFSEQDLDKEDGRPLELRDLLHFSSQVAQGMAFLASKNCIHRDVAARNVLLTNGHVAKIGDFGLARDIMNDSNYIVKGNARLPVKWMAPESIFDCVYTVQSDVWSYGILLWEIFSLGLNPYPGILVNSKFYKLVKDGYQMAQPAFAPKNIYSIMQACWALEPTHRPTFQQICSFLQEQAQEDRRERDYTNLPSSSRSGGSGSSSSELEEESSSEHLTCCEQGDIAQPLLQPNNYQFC
Sequence of RAC-beta serine/threonine-protein kinase (Homo sapiens) (P31751 whole entry): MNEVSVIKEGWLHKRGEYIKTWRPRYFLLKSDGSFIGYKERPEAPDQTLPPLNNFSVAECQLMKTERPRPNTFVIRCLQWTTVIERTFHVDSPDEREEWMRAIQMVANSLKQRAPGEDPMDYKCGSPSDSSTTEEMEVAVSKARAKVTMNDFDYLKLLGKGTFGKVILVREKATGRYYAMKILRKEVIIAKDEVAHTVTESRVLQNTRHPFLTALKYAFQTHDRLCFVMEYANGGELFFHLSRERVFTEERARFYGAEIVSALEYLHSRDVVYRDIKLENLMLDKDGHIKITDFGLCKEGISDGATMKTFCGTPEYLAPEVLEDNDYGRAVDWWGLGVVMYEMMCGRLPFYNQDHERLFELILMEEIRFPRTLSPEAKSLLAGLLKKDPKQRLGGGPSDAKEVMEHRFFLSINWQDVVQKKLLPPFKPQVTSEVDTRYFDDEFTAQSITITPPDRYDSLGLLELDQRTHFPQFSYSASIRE

`O=C(N[C@@H](C1CC1)C(F)(F)F)c1cc(-c2cnn3cc(-c4ccc(F)cc4)cnc23)cs1`: the fold change (FC) in experiment [1] came out at 0.04; in experiment [2] it was 0; in experiment [5], 0.03; in [6] it was 0.16; in experiment [7], 0. Also, the inhibition in experiment [3] was found to be 0%; in experiment [4], 5%; in experiment [9], 0%. In [8], the inhibition result is “Active”.

On to `CNC(=O)c1ccccc1Oc1nc(Nc2cc(OC)c(OC)c(OC)c2)ncc1Br`, for which the inhibition is 7% in experiment [10], 45% in experiment [12], 6% in experiment [13] and 11% in [14]. In addition, in [11], the fold change (FC) came out at 0.

On to `CC(C)[C@H](NC(=O)c1cc(-c2cnn3cc(-c4ccc(OCCN5CCCCC5)cc4)cnc23)cs1)C(F)(F)F`, for which, in experiment [15], the inhibition is 17%. The fold change (FC) in experiment [16] was found to be 0.23; in experiment [17], 0.02; in experiment [18], 0.
